Source: ChEMBL document CHEMBL1130427, “Phenylimidazolidin-2-one derivatives as selective 5-HT3 receptor antagonists and refinement of the pharmacophore model for 5-HT3 receptor binding” (J Med Chem, 1997)
The source made the active and inactive calls.

Legend:
[1] = biological target: T1, Serotonin 3 (5-HT3) receptor (Rattus norvegicus) (UniProt P35563+Q9JJ16); assay: Antagonist activity ([…]) for the Bezold Jarisch reflex evoked by 30 ug/Kg of 5-HT in ethylurethane anesthetized rats (i.v.); type: functional
[2] = biological target: T1, Serotonin 3 (5-HT3) receptor (Rattus norvegicus); assay: (§1) Inhibition of the Bezold Jarisch reflex evoked by 30 ug/Kg of 5-HT.; type: functional
Outline: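 Rats anesthetized with ethylurethane, 1.25 g/kg ip. Bezold–Jarisch reflex evoked by 5-HT 30 μg/kg iv. The rapid, transient fall in heart rate was quantified without and with antagonist.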

[3] = biological target: T2, Serotonin 3 (5-HT3) receptor (Rattus norvegicus, UniProt P35563+Q9JJ16); assay: In vitro affinity for 5-hydroxytryptamine 3 (5-HT3) receptor by displacement of [3H]BRL-43694 from rat entorhinal cortex
T2 sequence (P35563 whole entry): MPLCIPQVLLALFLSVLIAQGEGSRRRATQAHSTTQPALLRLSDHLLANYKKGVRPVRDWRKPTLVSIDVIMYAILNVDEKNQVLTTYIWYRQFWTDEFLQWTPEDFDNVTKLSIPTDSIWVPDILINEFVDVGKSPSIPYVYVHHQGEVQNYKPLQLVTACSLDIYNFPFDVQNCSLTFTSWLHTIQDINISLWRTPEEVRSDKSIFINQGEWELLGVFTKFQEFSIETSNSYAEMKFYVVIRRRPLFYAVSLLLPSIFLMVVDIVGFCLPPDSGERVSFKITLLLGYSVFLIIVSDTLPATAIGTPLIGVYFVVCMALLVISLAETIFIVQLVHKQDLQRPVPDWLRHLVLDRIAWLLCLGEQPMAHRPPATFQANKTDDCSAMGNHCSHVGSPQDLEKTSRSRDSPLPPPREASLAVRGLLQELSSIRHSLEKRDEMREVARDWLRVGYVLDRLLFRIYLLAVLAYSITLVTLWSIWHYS
T2 sequence (Q9JJ16 whole entry): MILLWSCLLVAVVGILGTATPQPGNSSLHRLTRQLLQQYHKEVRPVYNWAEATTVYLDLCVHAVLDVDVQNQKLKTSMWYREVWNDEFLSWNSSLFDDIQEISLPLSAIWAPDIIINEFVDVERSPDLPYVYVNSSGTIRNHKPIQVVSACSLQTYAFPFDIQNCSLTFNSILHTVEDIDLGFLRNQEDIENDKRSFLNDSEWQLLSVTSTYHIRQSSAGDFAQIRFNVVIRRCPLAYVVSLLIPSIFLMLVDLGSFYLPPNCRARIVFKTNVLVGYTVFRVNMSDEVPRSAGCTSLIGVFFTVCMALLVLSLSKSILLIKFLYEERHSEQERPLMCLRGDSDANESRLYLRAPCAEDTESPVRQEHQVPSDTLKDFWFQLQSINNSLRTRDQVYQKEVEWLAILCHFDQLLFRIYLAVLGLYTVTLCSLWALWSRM
Outline: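 Each displacement curve has 10 concentrations in triplicate; Ki averaged from at least three curves (±SEM) using the Ligand program.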

[4] = biological target: T1, Serotonin 3 (5-HT3) receptor (Rattus norvegicus); assay: Inhibition of the Bezold Jarisch reflex evoked by 30 ug/Kg of 5-HT; Weak activity.; type: functional
[5] = test system: Rattus norvegicus; assay: Antagonist activity (100 ug/kg) for the Bezold Jarisch reflex evoked by 30(ug/Kg) of 5-HT receptor in ethylurethane anesthetized rats i.v.; type: functional
[6] = biological target: T1, Serotonin 3 (5-HT3) receptor (Rattus norvegicus); assay: as §1; type: functional; remark: listed apart in the source
[7] = biological target: T3, 5-hydroxytryptamine receptor 3A (Rattus norvegicus) (UniProt P35563); assay: Antagonist activity (100 ug/kg) for the Bezold Jarisch reflex evoked by 30 (ug/Kg) of 5-hydroxytryptamine 3 receptor in ethylurethane anesthetized rats i.v.; type: functional
T3 sequence (whole entry): T2 sequence (P35563 whole entry)

SMILES: Cc1c(CN2CCN(c3ccccc3)C2=O)ncn1C
- inhibition [1]: 77%
- ID50 [2]: 28.5 µg/kg
- Ki [3]: 8.5 nM

SMILES: CN1C2CCCC1CC(N1CCN(c3cccc(Cl)c3)C1=O)C2 (stereo in doubt; 38) [listing 1 of 2 here]
- Ki [3]: 360 nM

SMILES: CN1C2CCC1CC(N1CCN(c3ccccc3)C1=O)C2 (centres undefined)
- inhibition [1]: 56%
- ID50 [4]: Partially active
- Ki [3]: 12 nM

SMILES: O=C1N(c2cccc([N+](=O)[O-])c2)CCN1C1CN2CCC1CC2 (centres undefined)
- inhibition [1]: 5%
- ID50 [4]: Partially active
- Ki [3]: 10 nM

SMILES: Cc1[nH]cnc1CN1CCN(c2cccc(Br)c2)C1=O
- inhibition [1]: 89%
- ID50 [2]: 6.5 µg/kg
- Ki [3]: 0.62 nM

SMILES: O=C1N(c2cccc(Cl)c2)CCN1C1CN2CCC1CC2 (centres undefined)
- Inhibition [5]: 60%
- ID50 [6]: 0.0799 mg/kg
- Ki [3]: 2 nM

SMILES: Cc1[nH]cnc1CN1CCN(c2ccccc2)C1=O
- inhibition [1]: 95%
- ID50 [2]: 3.9 µg/kg
- Ki [3]: 3.4 nM

SMILES: COc1ccc(Cl)cc1N1CCN(C2CC3CCCC(C2)N3C)C1=O (centres undefined)
- inhibition [1]: 5%
- ID50 [4]: Partially active
- Ki [3]: > 10000 nM

SMILES: COc1ccc(Cl)cc1N1CCN(C2CN3CCC2CC3)C1=O (centres undefined)
- inhibition [1]: 11%
- ID50 [4]: Partially active
- Ki [3]: 40 nM

SMILES: CN1C2CCC1CC(NC(=O)N1CC(C)(C)c3ccccc31)C2 (centres undefined)
- inhibition [1]: 90.5%
- ID50 [2]: 0.89 µg/kg
- Ki [3]: 0.26 nM

SMILES: CN1C2CCC1CC(N1CCN(c3cccc(Cl)c3)C1=O)C2 (stereo in doubt; 34) [listing 1 of 2 here]
- inhibition [1]: 0%
- ID50 [4]: Partially active

SMILES: Cc1[nH]cnc1CN1CCN(c2cccc(C#N)c2)C1=O
- inhibition [1]: 88%
- ID50 [2]: 32.2 µg/kg
- Ki [3]: 2.7 nM

SMILES: CSc1cccc(N2CCN(C3CN4CCC3CC4)C2=O)c1 (centres undefined)
- inhibition [1]: 28%
- ID50 [4]: Partially active
- Ki [3]: 6 nM

SMILES: CN1C2CCCC1CC(N1CCN(c3cccc(Cl)c3)C1=O)C2 (stereo in doubt; 38) [listing 2 of 2 here]
- inhibition [1]: 21%
- ID50 [4]: Partially active

SMILES: CN1C2CCCC1CC(N1CCN(c3cccc(Cl)c3)C1=O)C2 (stereo in doubt; 37) [listing 1 of 2 here]
- Ki [3]: 250 nM

SMILES: CSc1cccc(N2CCN(Cc3nc[nH]c3C)C2=O)c1
- inhibition [1]: 88%
- ID50 [2]: 28.6 µg/kg
- Ki [3]: 1.6 nM

SMILES: Cc1[nH]c[n+](C)c1CN1CCN(c2ccccc2)C1=O
- inhibition [1]: 45%
- ID50 [4]: Partially active
- Ki [3]: 55 nM

SMILES: COc1cccc(N2CCN(Cc3nc[nH]c3C)C2=O)c1
- inhibition [1]: 92%
- ID50 [2]: 15.4 µg/kg
- Ki [3]: 3.6 nM

SMILES: CN1C2CCC1CC(N1CCN(c3cccc(Cl)c3)C1=O)C2 (stereo in doubt; 33) [listing 1 of 2 here]
- inhibition [1]: 27%
- ID50 [4]: Partially active

SMILES: N#Cc1cccc(N2CCN(C3CN4CCC3CC4)C2=O)c1 (centres undefined)
- inhibition [1]: 43%
- ID50 [4]: Partially active
- Ki [3]: 30 nM

SMILES: COc1cccc(N2CCN(C3CN4CCC3CC4)C2=O)c1 (centres undefined)
- Inhibition [5]: 37%
- ID50 [4]: Partially active
- Ki [3]: 6 nM

SMILES: Cc1nccn1CC1CCc2c(c3ccccc3n2C)C1=O (centres undefined)
- ID50 [2]: 2.25 µg/kg

SMILES: Cc1[nH]cnc1CN1CCN(c2ccccc2Cl)C1=O
- inhibition [1]: 5%
- ID50 [4]: Partially active
- Ki [3]: 290 nM

SMILES: CN1C2CCC1CC(N1CCN(c3cccc(Cl)c3)C1=O)C2 (stereo in doubt; 34) [listing 2 of 2 here]
- Ki [3]: > 10000 nM

SMILES: O=C1N(c2ccc(Cl)cc2)CCN1C1CN2CCC1CC2 (centres undefined)
- ID50 [4]: Partially active
- inhibition [7]: 8%
- Ki [3]: 210 nM

SMILES: CN1C2CCCC1CC(N1CCN(c3cccc(Cl)c3)C1=O)C2 (stereo in doubt; 37) [listing 2 of 2 here]
- inhibition [1]: 15%
- ID50 [4]: Partially active

SMILES: Cc1cc(C)cc(N2CCN(Cc3nc[nH]c3C)C2=O)c1
- inhibition [1]: 86%
- ID50 [2]: 3.4 µg/kg
- Ki [3]: 0.42 nM

SMILES: O=C1N(c2cccc(Br)c2)CCN1C1CN2CCC1CC2 (centres undefined)
- inhibition [1]: 77.7%
- ID50 [4]: Partially active
- Ki [3]: 3 nM

SMILES: CN1C2CCCC1CC(N1CCN(c3ccccc3)C1=O)C2 (centres undefined)
- inhibition [1]: 22%
- ID50 [4]: Partially active
- Ki [3]: 190 nM

SMILES: Cc1[nH]cnc1CN1CCN(c2cccc(F)c2)C1=O
- inhibition [1]: 84%
- ID50 [2]: 17.6 µg/kg
- Ki [3]: 3.7 nM

SMILES: CN1[C@@H]2CC[C@H]1C[C@@H](OC(=O)c1c[nH]c3ccccc13)C2
- ID50 [2]: 1 µg/kg

SMILES: CCn1cnc(CN2CCN(c3ccccc3)C2=O)c1C
- inhibition [1]: 21%
- ID50 [4]: Partially active
- Ki [3]: 85 nM

SMILES: Cc1[nH]cnc1CN1CCN(c2cc(Cl)cc(Cl)c2)C1=O
- inhibition [1]: 93%
- ID50 [2]: 2.2 µg/kg
- Ki [3]: 0.038 nM

SMILES: Cc1cccc(N2CCN(C3CN4CCC3CC4)C2=O)c1 (centres undefined)
- inhibition [1]: 75%
- ID50 [6]: 0.0376 mg/kg
- Ki [3]: 4 nM

SMILES: COc1ccc(Cl)cc1N1CCN(C2CC3CCC(C2)N3C)C1=O (centres undefined)
- inhibition [1]: 22%
- ID50 [4]: Partially active
- Ki [3]: 400 nM

SMILES: O=C1N(c2cc(Cl)cc(Cl)c2)CCN1C1CN2CCC1CC2 (centres undefined)
- inhibition [1]: 76%
- ID50 [2]: 20.6 µg/kg
- Ki [3]: 1 nM

SMILES: Cc1[nH]cnc1CN1CCN(c2cccc([N+](=O)[O-])c2)C1=O
- inhibition [1]: 95%
- ID50 [2]: 54 µg/kg

SMILES: CN1C2CCC1CC(N1CCN(c3cccc(Cl)c3)C1=O)C2 (stereo in doubt; 33) [listing 2 of 2 here]
- Ki [3]: 25 nM

SMILES: O=C1N(c2ccccc2)CCN1C1CN2CCC1CC2 (centres undefined)
- inhibition [1]: 71%
- ID50 [2]: 67.1 µg/kg
- Ki [3]: 8 nM

SMILES: Cc1cccc(N2CCN(Cc3nc[nH]c3C)C2=O)c1
- inhibition [1]: 86%
- ID50 [2]: 3.1 µg/kg
- Ki [3]: 0.93 nM

SMILES: CN1C2CCCC1CC(NC(=O)c1nn(C)c3ccccc13)C2 (centres undefined)
- inhibition [1]: 95%
- ID50 [2]: 0.88 µg/kg

SMILES: CC[n+]1c[nH]c(C)c1CN1CCN(c2ccccc2)C1=O
- inhibition [1]: 38%
- ID50 [4]: Partially active
- Ki [3]: 67 nM

SMILES: Cc1[nH]cnc1CN1CCN(c2ccc(Cl)cc2)C1=O
- inhibition [1]: 29%
- ID50 [4]: Partially active
- Ki [3]: 19 nM

SMILES: Cc1[nH]cnc1CN1CCN(c2cccc(Cl)c2)C1=O
- inhibition [1]: 87%
- ID50 [2]: 5.26 µg/kg
- Ki [3]: 0.5 nM

SMILES: Cc1nc[nH]c1CN1CCN(c2cccc([N+](=O)[O-])c2)C1=O
- Ki [3]: 6.6 nM

SMILES: O=C1N(c2cccc(C(F)(F)F)c2)CCN1C1CN2CCC1CC2 (centres undefined)
- inhibition [1]: 14%
- ID50 [4]: Partially active
- Ki [3]: 98 nM

SMILES: Cc1[nH]cnc1CN1CCN(c2cccc(C(F)(F)F)c2)C1=O
- inhibition [1]: 39%
- ID50 [4]: Partially active
- Ki [3]: 9.7 nM

SMILES: O=C1N(Cc2c[nH]cn2)CCN1c1ccccc1
- inhibition [1]: 56%
- ID50 [4]: Partially active
- Ki [3]: 4 nM
